Data from paper PMC6923438 (Saudi Journal of Biological Sciences, 2019).

How the values were obtained:
[1] = tested on: 3T3-L1 adipocyte; test: Glucose consumption in 3T3-L1 adipocyte; assay type: cell-based
[2] = tested on: 3T3-L1 preadipocyte; test: 3T3-L1 preadipocyte differentiation; assay type: cell-based; settings: Oil Red O, TG content; vs induced control
How it was run: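 3T3-L1 cells seeded at 2×10^4 cells/mL in 6-well plates. Differentiation was induced in DMEM with insulin (10 µg/mL), IBMX (0.5 mM), dexamethasone (1 µM) and 10% FBS for 48 h, then DMEM with insulin and FBS, then basic medium changed every 48 h. Test compound (12.5, 25, 50 µg/mL) was present throughout. Lipid droplets stained with Oil Red O 10 days after induction.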

[3] = tested on: STZ-induced T1DM; assay type: in vivo; settings: glibenclamide group (2.5 mg/kg), STZ induced mice
How it was run: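 Swiss albino mice (20 ± 5 g, either sex) were given STZ 40 mg/kg i.p. for 5 days; mice with fasting glucose >220 mg/dl were taken as diabetic (18/group). They were dosed orally once daily for 2 weeks. Tail-vein glucose (glucometer) and body weight were recorded at intervals; weight loss was taken as day 1 versus pre-sacrifice weight. Liver and kidneys were weighed at sacrifice for organ index.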

[4] = tested on: STZ-induced T1DM; test: Pancreatic islet mass and pancreas histopathology in STZ-induced T1DM; assay type: in vivo, mice
How it was run: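 STZ-diabetic mice (40 mg/kg i.p. × 5 days; glucose >220 mg/dl) were gavaged daily for 2 weeks with test compound at 10 or 20 mg/kg, or glibenclamide 2.5 mg/kg. Pancreas was formalin-fixed, paraffin-embedded, cut at 5 µm and stained with H&E. Islet mass was calculated as pancreas weight × relative β-cell area on slides; ANOVA versus model group.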

[5] = tested on: gut microbiota; test: 16S rRNA gene sequencing of caecal content, STZ induced diabetic rats; assay type: in vivo; settings: STZ + Gli (2.5 mg/kg)

SMILES: COc1ccc(Cl)cc1C(=O)NCCc1ccc(S(=O)(=O)NC(=O)NC2CCCCC2)cc1 [Glibenclamide, glibenclamide]
- Glucose consumption (in words) [1]: significantly increased
- Glucose consumption ([1]; 1 µg/mL): 12.62 ± 0.67 mmol/L
- 3T3-L1 preadipocyte differentiation [2]: significant differentiation
- renal index [3]: 1.41 ± 0.13
- pancreas histopathology ([4]; STZ induced type I DM): almost similar histopathology effect
- β-cell mass ([4]; glibenclamide group (2.5 mg/kg), STZ induced mice): 1.5 ± 0.02
- Actinobacteria, 16S rRNA gene sequencing of caecal content [5]: 0.35 ± 0.03
- Bacteroidates, 16S rRNA gene sequencing of caecal content [5]: 0.28 ± 0.05
- Bacteroidetes, 16S rRNA gene sequencing of caecal content [5]: 0.23 ± 0.09
- Bifldobacteriales, 16S rRNA gene sequencing of caecal content [5]: 0.5 ± 0.04
- Burkholderiaies, 16S rRNA gene sequencing of caecal content [5]: 0.34 ± 0.04
- Campylobacterioles, 16S rRNA gene sequencing of caecal content [5]: 0.61 ± 0.09
- Clostridiales, 16S rRNA gene sequencing of caecal content [5]: 0.29 ± 0.05
- Coriobacteriales, 16S rRNA gene sequencing of caecal content [5]: 0.32 ± 0.09
- Cyanobacteria, 16S rRNA gene sequencing of caecal content [5]: 0.3 ± 0.07
- Desulfovibrionales, 16S rRNA gene sequencing of caecal content [5]: 0.25 ± 0.06
- Enterobacteriales, 16S rRNA gene sequencing of caecal content [5]: 0.3 ± 0.06
- Eryslpelotrichales, 16S rRNA gene sequencing of caecal content [5]: 0.5 ± 0.07
- Firmicutes, 16S rRNA gene sequencing of caecal content [5]: 0.22 ± 0.07
- Lactibacllales, 16S rRNA gene sequencing of caecal content [5]: 0.25 ± 0.03
- Proteobacteria, 16S rRNA gene sequencing of caecal content [5]: 0.28 ± 0.04
- Selenomonadales, 16S rRNA gene sequencing of caecal content [5]: 0.16 ± 0.03
- Verrucomicrobia, 16S rRNA gene sequencing of caecal content [5]: 0.21 ± 0.07
- Verrucomicrobiales, 16S rRNA gene sequencing of caecal content [5]: 0.36 ± 0.08
